Experimental data published in ChEMBL document CHEMBL5705888, “Substrate specificity and inhibitors of LRRK2, a protein kinase mutated in Parkinson's disease” (Biochem J, 2009).
Active and inactive are the calls of the source. The calls are words filed in the database; no cut-off is given here.

What was measured:
[1] = target: T1, Serine/threonine-protein kinase STK11 (Homo sapiens) (UniProt Q15831); experiment: Inhibition of LKB1 (unknown origin) at 1 uM incubated for 30 mins in presence of [gamma-33P]ATP by multidrop micro reagent based assay relative to control
T1 sequence (whole entry): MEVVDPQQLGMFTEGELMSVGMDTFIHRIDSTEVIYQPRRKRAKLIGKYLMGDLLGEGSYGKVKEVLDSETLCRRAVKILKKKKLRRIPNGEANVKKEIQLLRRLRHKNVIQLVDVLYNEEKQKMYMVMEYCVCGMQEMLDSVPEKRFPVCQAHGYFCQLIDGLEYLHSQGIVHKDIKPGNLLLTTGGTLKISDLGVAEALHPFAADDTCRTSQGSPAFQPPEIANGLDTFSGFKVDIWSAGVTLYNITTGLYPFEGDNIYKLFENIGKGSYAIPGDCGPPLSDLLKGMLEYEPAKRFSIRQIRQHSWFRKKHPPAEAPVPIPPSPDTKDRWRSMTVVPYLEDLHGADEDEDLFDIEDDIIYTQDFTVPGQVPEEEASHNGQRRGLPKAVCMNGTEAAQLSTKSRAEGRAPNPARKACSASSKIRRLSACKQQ

[2] = target: T2, Serine/threonine-protein kinase TBK1 (Homo sapiens) (UniProt Q9UHD2); experiment: Inhibition of TBK1 (unknown origin) at 1 uM incubated for 30 mins in presence of [gamma-33P]ATP by multidrop micro reagent based assay relative to control; values are per cent of control
T2 sequence (whole entry): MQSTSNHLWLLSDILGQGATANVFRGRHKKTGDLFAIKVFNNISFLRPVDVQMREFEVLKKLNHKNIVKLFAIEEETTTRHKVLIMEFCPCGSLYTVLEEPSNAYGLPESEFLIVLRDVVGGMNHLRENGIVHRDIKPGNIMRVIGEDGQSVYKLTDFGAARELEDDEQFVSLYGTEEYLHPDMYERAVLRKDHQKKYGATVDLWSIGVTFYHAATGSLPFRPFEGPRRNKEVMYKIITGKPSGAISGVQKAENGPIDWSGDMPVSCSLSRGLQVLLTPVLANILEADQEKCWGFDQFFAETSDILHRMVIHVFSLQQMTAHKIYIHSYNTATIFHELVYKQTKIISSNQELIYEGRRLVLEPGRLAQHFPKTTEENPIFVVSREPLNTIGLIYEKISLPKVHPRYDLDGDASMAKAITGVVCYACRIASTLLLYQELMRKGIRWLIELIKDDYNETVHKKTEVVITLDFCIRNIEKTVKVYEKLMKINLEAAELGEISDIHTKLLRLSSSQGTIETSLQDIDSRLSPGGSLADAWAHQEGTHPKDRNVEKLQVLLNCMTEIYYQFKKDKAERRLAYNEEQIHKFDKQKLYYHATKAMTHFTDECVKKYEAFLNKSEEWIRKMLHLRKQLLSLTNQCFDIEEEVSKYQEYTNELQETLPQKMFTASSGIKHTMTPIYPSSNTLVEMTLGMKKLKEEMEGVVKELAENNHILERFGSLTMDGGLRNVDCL

[3] = target: Ephrin type-A receptor 2 (Homo sapiens) (UniProt P29317); experiment: Inhibition of EPH A2 (unknown origin) at 1 uM incubated for 30 mins in presence of [gamma-33P]ATP by multidrop micro reagent based assay relative to control; values are per cent of control
[4] = target: T3, Mitogen-activated protein kinase kinase kinase kinase 2 (Homo sapiens) (UniProt Q12851); experiment: Inhibition of GCK (unknown origin) at 1 uM incubated for 30 mins in presence of [gamma-33P]ATP by multidrop micro reagent based assay relative to control
T3 sequence (whole entry): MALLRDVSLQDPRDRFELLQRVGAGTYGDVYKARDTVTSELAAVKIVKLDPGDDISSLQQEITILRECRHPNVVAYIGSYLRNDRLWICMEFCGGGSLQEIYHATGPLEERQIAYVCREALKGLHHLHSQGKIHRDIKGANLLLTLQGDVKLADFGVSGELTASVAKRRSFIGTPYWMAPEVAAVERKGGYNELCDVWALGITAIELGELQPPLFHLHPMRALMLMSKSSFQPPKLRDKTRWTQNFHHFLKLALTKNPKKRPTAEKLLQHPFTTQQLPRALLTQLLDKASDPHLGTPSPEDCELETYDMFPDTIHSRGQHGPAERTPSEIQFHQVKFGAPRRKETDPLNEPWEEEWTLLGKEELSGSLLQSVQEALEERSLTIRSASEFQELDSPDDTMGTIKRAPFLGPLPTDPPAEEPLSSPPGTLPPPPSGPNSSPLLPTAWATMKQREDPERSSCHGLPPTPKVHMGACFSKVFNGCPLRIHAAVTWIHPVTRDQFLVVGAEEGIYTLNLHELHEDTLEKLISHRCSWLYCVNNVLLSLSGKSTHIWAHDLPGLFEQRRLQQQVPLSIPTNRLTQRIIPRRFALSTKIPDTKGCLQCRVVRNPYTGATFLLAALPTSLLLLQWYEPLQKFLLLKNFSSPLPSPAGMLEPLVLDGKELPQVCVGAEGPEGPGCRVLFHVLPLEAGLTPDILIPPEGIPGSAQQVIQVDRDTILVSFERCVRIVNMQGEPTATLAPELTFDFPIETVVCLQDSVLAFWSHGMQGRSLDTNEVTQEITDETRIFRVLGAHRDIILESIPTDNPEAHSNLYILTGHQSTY

[5] = target: Rho-associated protein kinase 2 (Homo sapiens, UniProt O75116); experiment: Inhibition of ROCK2 in human Flp-In-T-REx-293 cells harboring GFP-tagged constitutively active G14V-Rho mutant assessed as inhibition of MYPT phosphorylation at Thr850 at 10 uM incubated for 1 hr by immunoblot analysis; format: cell-based
How it was run: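 Flp-In T-REx cells carrying GFP-tagged G14V-Rho were induced with 1 μg/ml doxycycline in the medium. Seven hours after induction, cells were treated with 10 μM inhibitor for 1 h. They were then lysed directly in SDS lysis buffer and run on 4–12% gels. Blots were probed with anti-MYPT pThr850 (1 μg/ml in 5% BSA/TBST), followed by HRP secondary and ECL detection.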

Chain of Ephrin type-A receptor 2 (Homo sapiens) (P29317 whole entry): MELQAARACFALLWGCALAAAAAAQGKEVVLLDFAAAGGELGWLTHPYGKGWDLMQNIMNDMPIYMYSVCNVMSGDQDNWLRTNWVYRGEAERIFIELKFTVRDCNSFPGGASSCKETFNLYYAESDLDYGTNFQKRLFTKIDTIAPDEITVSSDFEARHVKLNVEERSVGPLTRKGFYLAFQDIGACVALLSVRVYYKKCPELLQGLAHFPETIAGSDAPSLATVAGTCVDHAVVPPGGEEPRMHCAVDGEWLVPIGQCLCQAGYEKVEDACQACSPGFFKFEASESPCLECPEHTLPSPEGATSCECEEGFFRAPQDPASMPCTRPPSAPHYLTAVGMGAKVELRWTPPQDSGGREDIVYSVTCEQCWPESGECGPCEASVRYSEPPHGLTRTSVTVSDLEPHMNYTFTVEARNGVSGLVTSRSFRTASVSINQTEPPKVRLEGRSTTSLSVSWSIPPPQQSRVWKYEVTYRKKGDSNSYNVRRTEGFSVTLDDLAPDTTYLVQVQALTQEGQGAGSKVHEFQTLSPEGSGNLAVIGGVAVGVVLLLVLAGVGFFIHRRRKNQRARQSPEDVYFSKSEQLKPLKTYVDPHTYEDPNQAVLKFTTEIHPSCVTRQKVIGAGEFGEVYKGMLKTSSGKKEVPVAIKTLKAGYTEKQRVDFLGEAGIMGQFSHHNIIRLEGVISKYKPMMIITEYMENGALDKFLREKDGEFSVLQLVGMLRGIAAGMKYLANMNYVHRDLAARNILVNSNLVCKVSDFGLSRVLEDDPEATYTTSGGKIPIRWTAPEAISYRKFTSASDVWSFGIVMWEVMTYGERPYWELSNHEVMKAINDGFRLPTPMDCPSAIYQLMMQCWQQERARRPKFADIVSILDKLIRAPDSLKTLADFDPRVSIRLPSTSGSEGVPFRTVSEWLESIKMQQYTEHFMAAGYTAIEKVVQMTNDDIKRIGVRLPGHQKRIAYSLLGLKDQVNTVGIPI
Chain of Rho-associated protein kinase 2 (O75116 whole entry, looked up): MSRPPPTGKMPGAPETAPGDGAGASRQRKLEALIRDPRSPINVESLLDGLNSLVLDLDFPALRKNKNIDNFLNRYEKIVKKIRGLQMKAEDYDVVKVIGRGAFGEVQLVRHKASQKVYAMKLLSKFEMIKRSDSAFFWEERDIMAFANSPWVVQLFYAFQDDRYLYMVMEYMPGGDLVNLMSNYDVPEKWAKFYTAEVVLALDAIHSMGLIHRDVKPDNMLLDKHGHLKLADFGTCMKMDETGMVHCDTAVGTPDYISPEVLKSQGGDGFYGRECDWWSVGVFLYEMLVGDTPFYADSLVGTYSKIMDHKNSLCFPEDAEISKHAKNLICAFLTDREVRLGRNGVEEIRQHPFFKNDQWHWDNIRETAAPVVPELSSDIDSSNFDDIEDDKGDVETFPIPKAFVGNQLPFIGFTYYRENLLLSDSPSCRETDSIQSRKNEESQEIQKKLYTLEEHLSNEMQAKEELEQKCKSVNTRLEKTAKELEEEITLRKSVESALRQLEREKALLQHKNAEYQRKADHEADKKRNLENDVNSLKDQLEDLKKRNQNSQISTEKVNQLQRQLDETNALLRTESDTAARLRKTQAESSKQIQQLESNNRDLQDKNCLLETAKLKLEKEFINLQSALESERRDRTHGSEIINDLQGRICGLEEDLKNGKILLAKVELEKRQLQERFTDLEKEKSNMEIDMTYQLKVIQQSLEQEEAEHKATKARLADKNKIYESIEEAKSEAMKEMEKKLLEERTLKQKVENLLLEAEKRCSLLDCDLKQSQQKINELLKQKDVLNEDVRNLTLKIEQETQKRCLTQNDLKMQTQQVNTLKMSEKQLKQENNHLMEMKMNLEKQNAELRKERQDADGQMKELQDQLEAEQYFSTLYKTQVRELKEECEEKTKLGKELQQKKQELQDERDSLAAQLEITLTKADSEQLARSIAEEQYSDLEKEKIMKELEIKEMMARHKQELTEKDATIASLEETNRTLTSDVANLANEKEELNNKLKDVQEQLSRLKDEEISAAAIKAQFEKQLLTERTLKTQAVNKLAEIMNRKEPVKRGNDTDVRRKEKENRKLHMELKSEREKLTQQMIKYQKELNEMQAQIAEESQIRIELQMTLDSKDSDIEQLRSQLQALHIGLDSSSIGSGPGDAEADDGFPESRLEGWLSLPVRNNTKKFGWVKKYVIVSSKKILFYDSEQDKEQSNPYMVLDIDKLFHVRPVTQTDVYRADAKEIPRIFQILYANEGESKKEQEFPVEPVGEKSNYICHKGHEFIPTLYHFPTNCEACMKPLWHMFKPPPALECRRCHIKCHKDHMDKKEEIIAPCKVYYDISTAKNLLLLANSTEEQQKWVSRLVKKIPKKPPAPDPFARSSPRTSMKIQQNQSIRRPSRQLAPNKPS

CCn1c(-c2nonc2N)nc2cnc(Oc3cccc(NC(=O)c4ccc(OCCN5CCOCC5)cc4)c3)cc21 [GSK-269962A] showed an inhibition [1] of 58%, a residual activity [2] of 77% and a residual activity [3] of 108%. For the same compound, the residual activity [4] was 78%.

For Cc1cncc2cccc(S(=O)(=O)N3CCCNC[C@@H]3C)c12, the inhibition [5] was “Active”, the inhibition [1] was 50% and the residual activity [2] was 98%. It also gave a residual activity [3] of 49% and a residual activity [4] of 56%.

For C[C@@H](N)[C@H]1CC[C@H](C(=O)Nc2ccncc2)CC1, the inhibition [5] was “Active”.

CC1=C(C(=O)Nc2cc3cn[nH]c3cc2F)C(c2ccc(C(F)(F)F)cc2)CC(=O)N1 (stereo unspecified) was tested, and the inhibition [5] was “Active”, the inhibition [1] was 58% and the residual activity [2] was 101%. It also gave a residual activity [3] of 105% and a residual activity [4] of 97%.

CCN(CC)CCNC(=O)c1c(C)[nH]c(/C=C2\C(=O)Nc3ccc(F)cc32)c1C gave a residual activity [2] of 54%.
